The IC50 is the concentration that inhibits the measured activity by half.

These results are taken from ChEMBL document CHEMBL4392843, “Structure and biological evaluation of new cyclic and acyclic laxaphycin-A type peptides” (Bioorg Med Chem, 2019).

The source made the active and inactive calls. No cut-off for these calls is given here. Numbered stars: 1 amine (or outer) side, 2 acyl side, 3 side chain; on linkers, the order of the positions; unused ones are H or OH. Square brackets hold non-standard residues; d marks the D form. Peptide text beside a SMILES is read from it. dβ3hAhp = CCCCC[C@H](CC(=O)[*:2])N[*:1]; d(aIle) = CC[C@H](C)[C@@H](N)C(=O)O; Hyp = O=C(O)[C@@H]1C[C@@H](O)CN1; X1 = C/C=C(/N[*:1])C(=O)[*:2]; hSer = N[C@@H](CCO)C(=O)O

The subject of data set [1] is SH-SY5Y. The data set can be described thus: Inhibition of reactive oxygen species production in human SH-SY5Y cells up to 10 uM measured after 6 hrs by DCFH-DA dye based fluorescence assay relative to control. Format: cell-based. Also on record: scale not given: the % may be the effect or the level left. The procedure, abridged:
(§1)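 SH-SY5Y cells were exposed to compounds (6 h; 1 h also run), washed in saline, and loaded with 20 µM DCF-DA for 30 min at 37 °C. They were then held 30 min at room temperature for de-esterification. DCF fluorescence was read at 475 nm excitation and 525 nm emission, expressed as % of diluent-treated controls, with four independent experiments in triplicate.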

Data set [2] deals with SH-SY5Y. Kind of data set: Effect on cell viability in human SH-SY5Y cells up to 10 uM after 1 hr by MTT assay. Type of data set: cell-based. A general note: Tetrazolium dyes change colour on reduction, which living cells bring about.
In data set [3] the test system is SH-SY5Y. The data set can be described thus: Effect on mitochondrial membrane potential in human SH-SY5Y cells up to 10 uM measured after 6 hrs by TMRM assay.
Data set [4] has as its system SH-SY5Y. Kind of data set: Induction of autophagy in human SH-SY5Y cells assessed as phosphorylated mTOR level at 10 uM measured after 6 hrs by Western blot analysis (reference value: 100%). Format: functional. The gist of the method:
(§2)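 SH-SY5Y cells were treated with 10 µM for 6 h and lysed in ice-cold hypotonic Tris buffer (pH 7.4) with 1% Triton X-100 and inhibitors. The cytosolic fraction was taken at 3000 rpm; membrane fraction came via nuclear extraction buffer. 20 µg protein was run on 10% SDS-PAGE with chemiluminescent detection. Read-outs were LC3II/LC3I ratio or % of untreated (p-mTOR, p62); three experiments in triplicate, blots run in duplicate.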

Data set [5] has as its system SH-SY5Y. Kind of data set: Induction of apoptosis in human SH-SY5Y cells assessed as increase in necrotic cells at 10 uM measured after 6 hrs by Annexin V-FITC/propidium iodide staining based flow cytometry. Type of data set: cell-based. The procedure, abridged:
(§3)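 SH-SY5Y cells (1×10^6 per well) were treated with 10 µM for 6 h, washed in PBS, and stained with annexin V-FITC/propidium iodide in binding buffer for 15 min. Imaging flow cytometry counted 10000 events. Viable, apoptotic and necrotic populations are given as % of untreated cells, mean ± SEM of three independent experiments in triplicate.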

In data set [6] the test system is SH-SY5Y. The data set can be described thus: Cytotoxicity against human SH-SY5Y cells assessed as reduction in cell viability measured after 6 hrs by MTT assay. Type of data set: cell-based. The conditions noted are these: for IC50: Homo sapiens, SH-SY5Y, 6 h; for Cytotoxicity call (toxic / non-toxic): sh-sy5y. The gist of the method: (§4)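 SH-SY5Y cells (ATCC CRL2266) in DMEM/F-12 with 10% FBS, 1% glutamax and penicillin/streptomycin, 37 °C, 5% CO2. Compounds were added to the medium (0.01, 0.05, 0.1 and 1 µM listed) for 24 or 6 h. Cells were then given 500 µg/mL MTT for 1 h and solubilized in 5% SDS, with A595 read. Saponin death-control absorbance was subtracted. IC50 reported with 95% CI and R².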

For data set [7], the system named is SH-SY5Y. Kind of data set: Induction of autophagy in human SH-SY5Y cells assessed as LC3-2/LC3-1 ratio at 10 uM measured after 6 hrs by Western blot analysis (reference value: 2.6 +/- 0.3). Type of data set: functional. For orientation: Immunoblotting shows a protein as a band on a membrane.
Data set [8] deals with SH-SY5Y. Kind of data set: Induction of apoptosis in human SH-SY5Y cells assessed as decrease in viable cells at 10 uM measured after 6 hrs by Annexin V-FITC/propidium iodide staining based flow cytometry. Type of data set: cell-based. The procedure, abridged: as §3
(In general: Flow cytometry measures light scatter and fluorescence of single cells or particles in a stream.)

The test system of data set [9] is SH-SY5Y. The data set can be described thus: Cytotoxicity against human SH-SY5Y cells assessed as reduction in cell viability measured after 24 hrs by LDH release assay. Type of data set: cell-based. The gist of the method: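 SH-SY5Y cells in DMEM/F-12 with 10% FBS at 37 °C, 5% CO2, exposed to compounds in the medium for 24 h. LDH release was measured with a commercial LDH-cytotoxicity kit per its protocol as the viability indicator. IC50 reported with 95% CI and R².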

Data set [10] relates to SH-SY5Y. Kind of data set: Induction of autophagy in human SH-SY5Y cells assessed as increase in cytoplasmic p62 levels at 10 uM measured after 6 hrs by Western blot analysis. Type of data set: functional, cell-based. The gist of the method: as §2
Data set [11] deals with SH-SY5Y. Kind of data set: Induction of apoptosis in human SH-SY5Y cells assessed as increase in apoptotic cells at 10 uM measured after 6 hrs by Annexin V-FITC/propidium iodide staining based flow cytometry. Format: cell-based. The procedure, abridged: as §3
The test system of data set [12] is SH-SY5Y. The data set can be described thus: Inhibition of reactive oxygen species production in human SH-SY5Y cells up to 10 uM measured after 1 hr by DCFH-DA dye based fluorescence assay. Format: cell-based. The procedure, abridged: as §1
Data set [13] has as its system SH-SY5Y. Kind of data set: Induction of autophagy in human SH-SY5Y cells assessed as decrease in cytoplasmic p62 levels at 10 uM measured after 6 hrs by Western blot analysis. The conditions noted are these: in the assay text read “membrane” for “cytoplasmic”. Type of data set: functional. The procedure, abridged: as §2
In data set [14] the test system is SH-SY5Y. The data set can be described thus: Cytotoxicity against human SH-SY5Y cells assessed as reduction in cell viability measured after 24 hrs by MTT assay. Type of data set: cell-based. The gist of the method:
as §4

Data set [15] relates to SH-SY5Y. Kind of data set: Cytotoxicity against human SH-SY5Y cells assessed as decrease in cell viability at 10 uM measured after 6 to 24 hrs by MTT assay relative to control. Type of data set: cell-based.
For data set [16], the system named is SH-SY5Y. The data set can be described thus: Effect on cell viability in human SH-SY5Y cells up to 10 uM after 6 hrs by MTT assay. Type of data set: cell-based.
For data set [17], the system named is SH-SY5Y. The data set can be described thus: Induction of autophagy in human SH-SY5Y cells assessed as increase in LC3-2/LC3-1 ratio at 10 uM measured after 6 hrs by Western blot analysis. Type of data set: functional, cell-based. The gist of the method:
as §2

[18] abbreviates: Homo sapiens, SH-SY5Y, 24 h, read-out: IC50.

For the compound `C/C=C1/NC(=O)[C@H](CCO)NC(=O)C[C@@H](CCCCC)NC(=O)CNC(=O)[C@H](CC(C)C)NC(=O)[C@@H](C(C)C)NC(=O)[C@H]([C@@H](C)CC)NC(=O)[C@@H](CC(C)C)NC(=O)[C@@H](Cc2ccccc2)NC(=O)[C@H](CCO)NC(=O)[C@@H]2C[C@@H](O)CN2C1=O`, the Activity entry in data set [1] is reported as “Toxic”; in [2], “Non-Toxic”; in [3] it was “Toxic”; in data set [4] it was 70.7%; in data set [5] it was “Non-Toxic”; in data set [8], “Toxic”. Further, the values for the Activity entry in data set [11] and in data set [12] were “Non-Toxic” and “Toxic”, respectively. The half-maximal inhibitory concentration (IC50) in [6] worked out at 3.7 µM; in data set [9] (setting [18]), 12.4 µM; in data set [14] (setting [18]) it was 5.6 µM. In addition, in [7], the Ratio is 6.4. The result in [10] and in data set [13] was Active.

For the compound `C/C=C(/NC(=O)[C@H](CCO)NC(=O)C[C@H](N)CCCCC)C(=O)N1C[C@H](O)C[C@H]1C(=O)N[C@@H](CCO)C(=O)N[C@H](Cc1ccccc1)C(=O)N[C@H](CC(C)C)C(=O)N[C@H](C(=O)N[C@@H](C(=O)N[C@@H](CC(C)C)C(=O)O)[C@@H](C)CC)[C@@H](C)CC`, the Activity in [1] is reported as 40%; in [2], “Non-Toxic”; in [3], “Toxic”; in data set [4], 70.3%; in [15], 50%; in data set [16], “Non-Toxic”. In addition, the Activity entry in data set [12] was “Toxic”. Also, the “Cytotoxicity call (toxic / non-toxic)” value in data set [6] is given as “Toxic”. Moreover, in data set [7], the Ratio is 6.7. Further, the values for the IC50 result in [9] (sh-sy5y) and in data set [14] (sh-sy5y) were “Non-Toxic” and “Toxic”, respectively. Also, the result in data set [10] and in data set [13] was Active.

Consider `C/C=C1/NC(=O)[C@H](CCO)NC(=O)C[C@@H](CCCCC)NC(=O)CNC(=O)[C@H](CC(C)C)NC(=O)[C@@H]([C@@H](C)CC)NC(=O)[C@H](C(C)C)NC(=O)[C@@H](CC(C)C)NC(=O)[C@@H](Cc2ccccc2)NC(=O)[C@H](CCO)NC(=O)[C@@H]2C[C@@H](O)CN2C1=O`, for which the Activity entry in [3] is given as “Toxic”; in [4], 73.1%; in data set [5] it was “Non-Toxic”; in [8], “Toxic”; in data set [11], “Non-Toxic”; in [13] it was 15.8%. Besides, the result in data set [17] and in [10] was Active. In addition, the values for the IC50 in [6], in data set [9] (setting [18]) and in [14] (setting [18]) were 1.3 µM, 3.6 µM and 0.6 µM, respectively.

On to `C/C=C(/NC(=O)[C@H](CCO)NC(=O)C[C@H](N)CCCCC)C(=O)N1C[C@H](O)C[C@H]1C(=O)N[C@@H](CCO)C(=O)N[C@H](Cc1ccccc1)C(=O)N[C@H](CC(C)C)C(=O)N[C@H](C(=O)N[C@@H](C(=O)O)[C@@H](C)CC)[C@@H](C)CC`, for which the “Cytotoxicity call (toxic / non-toxic)” value in data set [6] is listed as “Non-Toxic”. Moreover, the IC50 result in data set [9] (sh-sy5y) and in data set [14] (sh-sy5y) was “Non-Toxic” each time.

Consider `C/C=C1/NC(=O)[C@H](CCO)NC(=O)C[C@@H](CCCCC)NC(=O)CNC(=O)[C@H](CC(C)C)NC(=O)[C@@H]([C@@H](C)CC)NC(=O)[C@H]([C@@H](C)CC)NC(=O)[C@@H](CC(C)C)NC(=O)[C@@H](Cc2ccccc2)NC(=O)[C@H](CCO)NC(=O)[C@@H]2C[C@@H](O)CN2C1=O` [LAXAPHYCIN A] (cyclo(G[dβ3hAhp][hSer][X1][Hyp][hSer][dF][dL]I[d(aIle)]L)), for which, in [6], the “Cytotoxicity call (toxic / non-toxic)” value is recorded as “Non-Toxic”. The IC50 entry in data set [9] (sh-sy5y) and in data set [14] (sh-sy5y) was “Non-Toxic” throughout.
